In data set [1] the target is Beta-galactosidase (Escherichia coli) (UniProt P00722). Briefly: Inhibition of beta-galactosidase.
Data set [2] relates to Blood. The experiment in a line: Biodistribution in NMRI mouse blood assessed per gram of tissue at 37 MBq/ml, iv after 60 mins. It counts as ADME, organism-based. The settings on record: in vivo, 1 h. Summed up:
(§1)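 Male NMRI mice (35–45 g), isoflurane-anaesthetised (2.5% in O2), given 0.1 mL tracer at about 37 MBq/mL in 0.9% NaCl (ethanol <10%) via tail vein. Killed by decapitation at 2 or 60 min p.i., n = 4 per time point. Blood and organs weighed, gamma counted and background corrected. Expressed as %ID/g; blood mass taken as 7% of body mass. Mean ± SD.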

Data set [3] concerns Kidney. The experiment in a line: Biodistribution in NMRI mouse kidney assessed per gram of tissue at 37 MBq/ml, iv after 60 mins. It counts as ADME, organism-based. The settings on record: in vivo, 1 h. Summed up:
as §1

The subject of data set [4] is Stomach. The experiment in a line: Biodistribution in NMRI mouse stomach assessed per gram of tissue at 37 MBq/ml, iv after 60 mins. Type of data set: ADME, organism-based. The settings on record: in vivo, 1 h. Summed up:
as §1

Data set [5] has as its system Blood. The experiment in a line: Biodistribution in NMRI mouse blood assessed per gram of tissue at 37 MBq/ml, iv after 2 mins. It counts as ADME, organism-based. The settings on record: in vivo. Summed up:
as §1

A short description of data set [6]: Metabolic stability in NMRI mouse urine assessed as drug recovery at 18 MBq, iv after 30 mins by RP-HPLC. Type of data set: ADME, organism-based. The settings on record: in vivo, 0.5 h. The procedure, abridged:
(§2)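 NMRI mice under isoflurane received about 18 MBq tracer iv and were decapitated at 10 or 30 min, n = 2. Plasma was separated from heparinised blood by centrifugation; urine was taken at 30 min by bladder voiding and mixed with authentic compound. Both were analysed by gradient RP-HPLC, fractions gamma counted, and intact tracer was expressed as % of recovered radioactivity.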

In data set [7] the test system is HEK293. The experiment in a line: Drug uptake in human HEK293 cells assessed as radioactivity after 30 mins. It counts as ADME, cell-based. The settings on record: hek293, 0.5 h. The procedure, abridged: (§3)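 293T cells were lentivirally transduced with LacZ or, as control, VZV-tk, and kept in DMEM/10% FCS with 1 µg/mL puromycin. 200,000 cells per well were seeded and used after 24 h. Cells received fresh medium with 1.1 MBq tracer per well for 30–120 min at 37 °C, 5% CO2. After ice-cold PBS washes, cells were lysed; lysate and supernatant were gamma counted. Result is % radioactivity in the cell fraction, triplicate means.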

A short description of data set [8]: Biodistribution in NMRI mouse spleen + pancreas assessed per gram of tissue at 37 MBq/ml, iv after 60 mins. Type of data set: ADME, organism-based. The settings on record: in vivo, 1 h. Summed up: as §1
Data set [9] relates to HEK293. The experiment in a line: Drug uptake in human HEK293 cells assessed as radioactivity after 120 mins. Type of data set: ADME, cell-based. The settings on record: hek293, 2 h. Summed up: as §3
Data set [10] is described as follows: Biodistribution in NMRI mouse urine at 37 MBq/ml, iv after 2 mins. Type of data set: ADME, organism-based. The settings on record: in vivo. The procedure, abridged:
(§4)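 Male NMRI mice under isoflurane received 0.1 mL of about 37 MBq/mL tracer iv in saline (ethanol <10%). Decapitated at 2 or 60 min, n = 4 per time point. Radioactivity counted in a NaI(Tl) well counter and expressed as %ID, i.e. cpm in organ over total cpm recovered. Mean ± SD.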

Data set [11] relates to Liver. Briefly: Biodistribution in NMRI mouse liver assessed per gram of tissue at 37 MBq/ml, iv after 2 mins. The settings on record: in vivo. It counts as ADME, organism-based. Summed up:
as §1

A short description of data set [12]: Biodistribution in NMRI mouse carcass at 37 MBq/ml, iv after 2 mins. Type of data set: ADME, organism-based. The settings on record: in vivo. The procedure, abridged:
as §4

Data set [13] has as its system Kidney. The experiment in a line: Biodistribution in NMRI mouse kidney assessed per gram of tissue at 37 MBq/ml, iv after 2 mins. Type of data set: ADME, organism-based. The settings on record: in vivo. The procedure, abridged: as §1
Data set [14] can be described thus: Biodistribution in NMRI mouse urine at 37 MBq/ml, iv after 60 mins. The settings on record: in vivo, 1 h. It counts as ADME, organism-based. Summed up: as §4
The nature of data set [15]: Biodistribution in NMRI mouse carcass at 37 MBq/ml, iv after 60 mins. It counts as ADME, organism-based. The settings on record: in vivo, 1 h. The procedure, abridged: as §4
The nature of data set [16]: Octanol-phosphate buffer partition coefficient, log P of the compound. Type of data set: physicochemical. The procedure, abridged: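 About 555 kBq of purified tracer was added to 2 mL n-octanol and 2 mL 0.025 M sodium phosphate pH 7.4. The mixture was vortexed 2 min at room temperature and centrifuged 5 min at 1837 g. Aliquots of each phase were weighed and gamma counted. P was taken as cpm/mL in octanol over cpm/mL in buffer, after density correction. At least triplicate.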

For data set [17], the system named is Plasma. Briefly: Metabolic stability in NMRI mouse plasma assessed as drug recovery at 18 MBq, iv after 30 mins by RP-HPLC. It counts as ADME, organism-based. The settings on record: in vivo, 0.5 h. Summed up:
as §2

The test system of data set [18] is Stomach. Briefly: Biodistribution in NMRI mouse stomach assessed per gram of tissue at 37 MBq/ml, iv after 2 mins. Type of data set: ADME, organism-based. The settings on record: in vivo. The procedure, abridged: as §1
Data set [19] relates to Liver. The experiment in a line: Biodistribution in NMRI mouse liver assessed per gram of tissue at 37 MBq/ml, iv after 60 mins. It counts as ADME, organism-based. The settings on record: in vivo, 1 h. Summed up:
as §1

Data set [20] relates to Brain. Briefly: Biodistribution in NMRI mouse brain assessed per gram of tissue at 37 MBq/ml, iv after 60 mins. It counts as ADME, organism-based. The settings on record: in vivo, 1 h. Summed up:
as §1

The target in data set [21] is Beta-galactosidase (Escherichia coli) (UniProt Q8VNN2). The experiment in a line: Inhibition of Escherichia coli beta-galactosidase assessed as substrate hydrolysis at 1 mg/ml after 90 mins by competitive binding assay in presence of ONPG. On the set-up: scale not given: the % may be the effect or the level left. The settings on record: tested as the 11C-labelled form. The procedure, abridged: (§5)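 E. coli β-gal (10 U, 149 U/mg) was incubated at 37 °C with 1 mg/mL triazole in HEPES pH 7.0 (120 mM) containing 4 mM MgSO4 and 180 mM NaCl. ONPG (1 mg in 1 mL HEPES solution) was then added. Samples taken 15 and 90 min later were analysed by RP-HPLC with UV detection.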

The target is the same in data set [22]. The experiment in a line: Inhibition of Escherichia coli beta-galactosidase assessed as substrate hydrolysis at 1 mg/ml after 15 mins by competitive binding assay in presence of ONPG. On the set-up: scale not given: the % may be the effect or the level left. The settings on record: tested as the 11C-labelled form. Summed up: as §5

This is an account of results in ChEMBL document CHEMBL1154075, “Synthesis and biological evaluation of (11)C-labeled beta-galactosyl triazoles as potential PET tracers for in vivo LacZ reporter gene imaging” (Bioorg Med Chem, 2009).

Several values for one entry are separate records, joined by “and”; a condition that tells them apart may be missing. Identical values can stand only once.

Sequence of Beta-galactosidase (Escherichia coli) (UniProt Q8VNN2) (Q8VNN2 whole entry, looked up): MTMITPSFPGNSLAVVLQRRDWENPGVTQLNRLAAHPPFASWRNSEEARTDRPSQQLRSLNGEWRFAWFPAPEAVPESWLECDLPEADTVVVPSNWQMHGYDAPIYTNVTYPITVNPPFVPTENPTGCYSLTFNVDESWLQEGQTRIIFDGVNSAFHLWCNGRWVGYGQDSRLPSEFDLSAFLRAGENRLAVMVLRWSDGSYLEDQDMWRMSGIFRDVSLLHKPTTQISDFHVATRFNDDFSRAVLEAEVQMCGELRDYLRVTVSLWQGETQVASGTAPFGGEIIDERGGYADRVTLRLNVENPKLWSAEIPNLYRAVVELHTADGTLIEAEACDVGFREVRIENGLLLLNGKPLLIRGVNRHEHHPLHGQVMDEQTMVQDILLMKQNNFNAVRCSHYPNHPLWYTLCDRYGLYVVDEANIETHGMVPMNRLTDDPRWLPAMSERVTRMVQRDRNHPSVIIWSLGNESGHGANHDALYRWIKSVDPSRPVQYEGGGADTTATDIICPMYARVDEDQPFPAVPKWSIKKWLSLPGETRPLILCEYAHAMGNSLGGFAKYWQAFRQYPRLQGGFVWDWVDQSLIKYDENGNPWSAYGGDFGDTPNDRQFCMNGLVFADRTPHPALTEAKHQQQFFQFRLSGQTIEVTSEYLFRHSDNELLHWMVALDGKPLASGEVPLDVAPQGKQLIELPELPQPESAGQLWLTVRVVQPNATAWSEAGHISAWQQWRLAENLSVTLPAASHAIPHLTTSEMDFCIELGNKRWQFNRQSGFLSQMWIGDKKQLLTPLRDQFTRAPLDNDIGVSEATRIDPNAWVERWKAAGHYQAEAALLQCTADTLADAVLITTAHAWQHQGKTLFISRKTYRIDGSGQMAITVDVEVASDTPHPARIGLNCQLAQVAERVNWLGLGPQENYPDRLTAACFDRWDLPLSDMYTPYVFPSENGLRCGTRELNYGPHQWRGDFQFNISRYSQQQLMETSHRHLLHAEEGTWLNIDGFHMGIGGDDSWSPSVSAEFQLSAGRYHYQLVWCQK
Sequence of Beta-galactosidase (Escherichia coli) (UniProt P00722) (P00722 whole entry, looked up): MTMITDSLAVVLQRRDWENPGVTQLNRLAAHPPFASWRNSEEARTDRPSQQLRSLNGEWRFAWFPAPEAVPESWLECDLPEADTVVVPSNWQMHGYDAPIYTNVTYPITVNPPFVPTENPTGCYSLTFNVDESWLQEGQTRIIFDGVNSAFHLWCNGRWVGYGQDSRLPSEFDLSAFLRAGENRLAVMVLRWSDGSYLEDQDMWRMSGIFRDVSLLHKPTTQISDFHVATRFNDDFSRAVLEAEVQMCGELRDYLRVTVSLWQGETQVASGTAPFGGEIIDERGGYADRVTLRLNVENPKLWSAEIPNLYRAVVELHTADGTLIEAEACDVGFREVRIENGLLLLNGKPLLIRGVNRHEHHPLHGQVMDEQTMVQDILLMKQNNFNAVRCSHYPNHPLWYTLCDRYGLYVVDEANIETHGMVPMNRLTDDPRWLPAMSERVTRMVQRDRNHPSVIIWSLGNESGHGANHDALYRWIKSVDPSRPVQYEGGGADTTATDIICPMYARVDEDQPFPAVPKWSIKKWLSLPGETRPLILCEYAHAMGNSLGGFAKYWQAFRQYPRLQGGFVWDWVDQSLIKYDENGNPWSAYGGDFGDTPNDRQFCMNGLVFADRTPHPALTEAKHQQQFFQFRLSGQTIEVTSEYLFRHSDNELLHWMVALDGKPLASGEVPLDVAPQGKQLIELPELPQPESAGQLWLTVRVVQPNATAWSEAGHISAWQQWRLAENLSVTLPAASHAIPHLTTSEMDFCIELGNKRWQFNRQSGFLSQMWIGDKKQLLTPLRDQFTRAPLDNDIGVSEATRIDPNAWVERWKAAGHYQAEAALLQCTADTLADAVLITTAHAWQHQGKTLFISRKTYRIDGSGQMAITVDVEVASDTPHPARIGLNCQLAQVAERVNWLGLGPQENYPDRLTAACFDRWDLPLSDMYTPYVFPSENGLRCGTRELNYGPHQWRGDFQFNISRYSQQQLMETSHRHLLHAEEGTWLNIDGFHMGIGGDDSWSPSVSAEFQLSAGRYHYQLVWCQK

Usually Ki stands for the dissociation constant of the complex between target and ligand, obtained from inhibition or displacement. The compound `OC[C@H]1O[C@@H](n2cc(-c3ccccc3)nn2)[C@H](O)[C@@H](O)[C@H]1O` returned a Ki in [1] of 330 µM.
For orientation: logP means a log measure of how a compound divides between an organic and an aqueous phase. In the case of `[11CH3]Oc1ccc2cc(-c3cn([C@@H]4O[C@H](CO)[C@H](O)[C@H](O)[C@H]4O)nn3)ccc2c1`, the Drug uptake is 4.2 %ID and 1.6 %ID in [2]; 1 %ID and 1.4 %ID in data set [3]; 0.4 %ID and 0.2 %ID in data set [4]; 50.9 %ID and 18.6 %ID in data set [5]; 0.6% in data set [7]; 0.4 %ID and 1.2 %ID in data set [8]. For the same compound, the Drug uptake in data set [9] was 1.4%; in data set [10], 0.1 %ID; in [11], 12.1 %ID and 25.8 %ID; in data set [12], 34.3 %ID; in data set [13] it was 7.2 %ID and 5.7 %ID; in [14] it was 2.8 %ID. Besides, the Drug uptake in [15] was 12.2 %ID; in data set [18], 1.1 %ID and 0.9 %ID; in [19], 7.1 %ID and 3.4 %ID; in [20], 0 %ID and 0.2 %ID. Further, the Stability entry in [6] and in data set [17] was “Stable” throughout. In data set [16], this compound showed a logP of 1.4.
Regarding `[11CH3]Oc1ccc(-c2cn([C@@H]3O[C@H](CO)[C@H](O)[C@H](O)[C@H]3O)nn2)cc1`, the Drug uptake in data set [3] is 4 %ID and 4.4 %ID; in data set [4], 0.9 %ID and 1.4 %ID; in data set [8] it was 0.6 %ID and 1.7 %ID; in [9], 0.4%; in data set [10] it was 3.1 %ID; in data set [11] it was 18.7 %ID and 8.7 %ID. Further, the Drug uptake in data set [12] is 38.1 %ID; in [13] it was 16.1 %ID and 19.3 %ID; in [14] it was 47.5 %ID; in data set [15], 19.6 %ID; in data set [18] it was 0.9 %ID and 1.5 %ID; in [19] it was 13.4 %ID and 6.3 %ID. The Drug uptake in [20] is 0 %ID and 0.3 %ID. Further, the Stability entry in [6] and in [17] was “Stable” in each case. The compound further yielded a logP in [16] of -0.1.
Consider `COc1ccc(-c2cn([C@@H]3O[C@H](CO)[C@H](O)[C@H](O)[C@H]3O)nn2)cc1`, for which the Activity was 70% in [21] and 40% in data set [22].
